Converted amounts (≈) assume the structure as drawn. Some results are limits rather than exact numbers.

By IC50 is commonly meant the point on the concentration scale where inhibition reaches its midpoint.

One assay has as its system Salmonella typhi. The assay is described as follows: Antibacterial activity against gram negative bacteria Salmonella typhi was determined by twofold Micro-broth dilution assay. The assay is classed as functional, organism-based, Salmonella enterica subsp. enterica serovar Typhi. Conditions: Salmonella enterica.
A further assay relates to Salmonella typhimurium. In words: Antibacterial activity against gram negative bacteria Salmonella Typhimurium was determined by twofold Micro-broth dilution assay. The class given is functional, organism-based, Salmonella enterica subsp. enterica serovar Typhimurium. Conditions: Salmonella enterica. The method in brief:
(§1)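 Broth microdilution with two-fold serial dilutions of compound added to pre-inoculated microtitre plates. Inoculum diluted in phosphate-buffered saline to 10^6 cfu/mL, then plated at a final 10^3 cells per 150 µL medium. Controls were medium plus inoculum and a solvent control at the highest-concentration solvent level. Plates incubated at 37 °C and read by OD at 600 nm. IC50 is the concentration giving 50% of control-inoculum growth.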
For orientation: Dilution methods test growth across graded concentrations, often in twofold steps.

The test system of the next assay is Sporothrix schenckii. The assay is described as follows: Antifungal activity against Sporothrix schenck ii was determined by twofold Micro-broth dilution assay. The class given is functional, organism-based. The following applies: Sporothrix schenckii; read-out: IC50. The method in brief:
(§2)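 Fungal strains tested by two-fold serial broth microdilution in microtitre plates. Cells diluted in phosphate-buffered saline to 10^6 cfu/mL and inoculated at a final 10^3 cells per 150 µL medium. Medium/inoculum and solvent controls were included. Incubation at 28 °C, then OD read at 600 nm. IC50 is the concentration at which growth is 50% of the control inoculum.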

The next assay has as its system Aspergillus flavus. In words: Antifungal activity against Aspergillus flavus was determined by twofold Micro-broth dilution assay. The class given is functional, organism-based. The following applies: Aspergillus flavus; read-out: IC50. The method in brief: as §2
The next assay concerns Trichophyton rubrum. In words: Antifungal activity against Trichophyton rubrum was determined by twofold Micro-broth dilution assay. The class given is functional, organism-based. Conditions: Trichophyton rubrum; read-out: IC50. The method in brief: as §2
Another assay deals with Enterococcus faecalis. In words: Antibacterial activity against gram positive bacteria Enterococcus faecalis was determined by twofold Micro-broth dilution assay. The class given is functional, organism-based. In a few lines: as §1
The next assay has as its system Aspergillus niger. In words: Antifungal activity against Aspergillus niger was determined by twofold Micro-broth dilution assay. The class given is functional, organism-based. The following applies: Aspergillus niger; read-out: IC50. The method in brief: as §2
The subject of assay [1] is Staphylococcus epidermidis. The assay is described as follows: Antibacterial activity against gram positive bacteria Staphylococcus epidermidis was determined by twofold Micro-broth dilution assay. The class given is functional, organism-based. The method in brief:
as §1

For the next assay, the system named is Staphylococcus aureus. The assay is described as follows: Antibacterial activity against gram positive bacteria Staphylococcus aureus was determined by twofold Micro-broth dilution assay. The class given is functional, organism-based. The method in brief: as §1
In another assay the test system is Escherichia coli. The assay is described as follows: Antibacterial activity against gram negative bacteria Escherichia coli was determined by twofold Micro-broth dilution assay. The assay is classed as functional, organism-based. In a few lines: as §1
The test system of a further assay is Streptococcus mutans. The assay is described as follows: Antibacterial activity against gram positive bacteria Streptococcus mutans was determined by twofold Micro-broth dilution assay. The class given is functional, organism-based. The method in brief:
as §1

Another assay relates to Nannizzia gypsea. The assay is described as follows: Antifungal activity against Microsporum gypseum was determined by twofold Micro-broth dilution assay. The following applies: Nannizzia gypsea; read-out: IC50. The assay is classed as functional, organism-based. The method in brief: as §2
The subject of another assay is Candida albicans. In words: Antifungal activity against Candida albicans was determined by twofold Micro-broth dilution assay. The assay is classed as functional, organism-based. The following applies: Candida albicans; read-out: IC50. The method in brief: as §2
Another assay deals with Cryptococcus neoformans. The assay is described as follows: Antifungal activity against Cryptococcus neoformans was determined by twofold Micro-broth dilution assay. The class given is functional, organism-based. The method in brief:
as §2

The test system of a further assay is Klebsiella aerogenes. The assay is described as follows: Antibacterial activity against gram negative bacteria Enterobacter aerogens was determined by twofold Micro-broth dilution assay. The class given is functional, organism-based. In a few lines:
as §1

The next assay has as its system Histoplasma capsulatum. The assay is described as follows: Antifungal activity against Histoplasma capsulatum was determined by twofold Micro-broth dilution assay. The class given is functional, organism-based. The method in brief:
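Fungal broth microdilution. Cells were diluted to 10^6 cfu/mL in phosphate-buffered saline and seeded at a final 10^3 cells per well. Two-fold serial compound dilutions were added. Plates carried inoculum-only and solvent controls, the solvent matched to the highest concentration. After incubation at 28 °C, OD was read at 600 nm. IC50 is the concentration where growth is 50% of control.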

A further assay relates to Shigella flexneri. In words: Antibacterial activity against gram negative bacteria Shigella flexenerii was determined by twofold Micro-broth dilution assay. The assay is classed as functional, organism-based. The method in brief:
as §1

Consider `C[C@H](CCC(=O)N[C@H](CO)[C@H](O)c1ccccc1)[C@H]1CC[C@H]2[C@@H]3CC[C@@H]4C[C@H](O)CC[C@]4(C)[C@H]3C[C@H](O)[C@]12C`, for which the IC50 was above 250 µg/mL with Salmonella typhi; above 250 µg/mL in the assay on Salmonella typhimurium; above 250 µg/mL with Sporothrix schenckii; above 250 µg/mL in the assay on Aspergillus flavus; above 250 µg/mL in the assay with Trichophyton rubrum; 60 µg/mL (≈ 111 µM) in the assay with Enterococcus faecalis. In addition, the IC50 in the assay on Aspergillus niger is above 250 µg/mL; in assay [1], 40 µg/mL (≈ 73.8 µM); with Staphylococcus aureus it was 40 µg/mL (≈ 73.8 µM); in the assay with Escherichia coli it was above 250 µg/mL; with Streptococcus mutans it was 25 µg/mL (≈ 46.1 µM); in the assay on Nannizzia gypsea it was above 250 µg/mL. Also, the IC50 with Candida albicans, in the assay on Cryptococcus neoformans, in the assay with Klebsiella aerogenes, in the assay on Histoplasma capsulatum and in the assay with Shigella flexneri was above 250 µg/mL throughout.
With `C[C@H](CCC(=O)N[C@@H](CO)[C@@H](O)c1ccc([N+](=O)[O-])cc1)[C@H]1CC[C@H]2[C@@H]3C(O)C[C@@H]4C[C@H](O)CC[C@]4(C)[C@H]3C[C@H](O)[C@]12C` (stereo partly specified), the IC50 with Salmonella typhi, in the assay with Salmonella typhimurium, with Sporothrix schenckii, in the assay with Aspergillus flavus, with Trichophyton rubrum and in the assay with Enterococcus faecalis was above 250 µg/mL throughout. The IC50 with Aspergillus niger was above 250 µg/mL; in [1] it was above 250 µg/mL; in the assay on Staphylococcus aureus, 75 µg/mL (≈ 124 µM); in the assay on Escherichia coli, above 250 µg/mL; with Streptococcus mutans it was 40 µg/mL (≈ 66.4 µM); with Nannizzia gypsea, above 250 µg/mL. For the same molecule, the IC50 with Candida albicans, in the assay on Cryptococcus neoformans, in the assay on Klebsiella aerogenes, in the assay on Histoplasma capsulatum and in the assay on Shigella flexneri was above 250 µg/mL each time.
`C[C@H](CCC(=O)N[C@@H](CO)[C@@H](O)c1ccccc1)[C@H]1CC[C@H]2[C@@H]3CC[C@@H]4C[C@H](O)CC[C@]4(C)[C@H]3C[C@H](O)[C@]12C`: the IC50 with Salmonella typhi, in the assay with Salmonella typhimurium, with Sporothrix schenckii, in the assay on Aspergillus flavus, with Trichophyton rubrum and with Enterococcus faecalis was above 250 µg/mL each time. Also, the IC50 with Aspergillus niger is above 250 µg/mL; in assay [1] it was 220 µg/mL (≈ 406 µM); in the assay on Staphylococcus aureus, above 250 µg/mL; in the assay on Escherichia coli, above 250 µg/mL; with Streptococcus mutans, 60 µg/mL (≈ 111 µM); with Nannizzia gypsea, above 250 µg/mL. The IC50 with Candida albicans is above 250 µg/mL; in the assay with Cryptococcus neoformans it was 62.5 µg/mL (≈ 115 µM); with Klebsiella aerogenes, above 250 µg/mL; with Histoplasma capsulatum, above 250 µg/mL; in the assay with Shigella flexneri, above 250 µg/mL.
Consider `C[C@H](CCC(=O)N[C@@H](CO)[C@@H](O)c1ccc([N+](=O)[O-])cc1)[C@H]1CC[C@H]2[C@@H]3CC[C@@H]4C[C@H](O)CC[C@]4(C)[C@H]3C[C@H](O)[C@]12C`, for which the IC50 in the assay on Salmonella typhi was above 250 µg/mL; in the assay on Salmonella typhimurium, above 250 µg/mL; in the assay with Sporothrix schenckii, above 250 µg/mL; with Aspergillus flavus, above 250 µg/mL; with Trichophyton rubrum, above 250 µg/mL; with Enterococcus faecalis, 10 µg/mL (≈ 17 µM). For the same molecule, the IC50 with Aspergillus niger is above 250 µg/mL; in [1], above 250 µg/mL; in the assay with Staphylococcus aureus it was above 250 µg/mL; with Escherichia coli, above 250 µg/mL; in the assay on Streptococcus mutans it was 30 µg/mL (≈ 51.1 µM); with Nannizzia gypsea, above 250 µg/mL. Also, the IC50 in the assay with Candida albicans, with Cryptococcus neoformans, in the assay with Klebsiella aerogenes, with Histoplasma capsulatum and with Shigella flexneri was above 250 µg/mL each time.
As to `CN[C@@H]1[C@H](O[C@H]2[C@H](O[C@H]3[C@H](O)[C@@H](O)[C@H](N=C(N)N)[C@@H](O)[C@@H]3N=C(N)N)O[C@@H](C)[C@]2(O)C=O)O[C@@H](CO)[C@H](O)[C@H]1O` [STREPTOMYCIN], the IC50 in the assay with Salmonella typhimurium came out at 1.25 µg/mL (≈ 2.15 µM); in the assay with Enterococcus faecalis, 1.25 µg/mL (≈ 2.15 µM); in assay [1] it was 0.12 µg/mL (≈ 0.206 µM); in the assay with Staphylococcus aureus, 0.3 µg/mL (≈ 0.516 µM); in the assay on Escherichia coli, 1.25 µg/mL (≈ 2.15 µM); in the assay on Streptococcus mutans it was 0.12 µg/mL (≈ 0.206 µM). The IC50 in the assay on Klebsiella aerogenes and in the assay on Shigella flexneri was 1.25 µg/mL (≈ 2.15 µM) in each case.
